Source: ChEMBL document CHEMBL4049418, “6-OH-Phenanthroquinolizidine Alkaloid and Its Derivatives Exert Potent Anticancer Activity by Delaying S Phase Progression” (J Med Chem, 2017)

Columns and labels:
[1] = test system: A549; test: Antiproliferative activity against human A549 cells assessed as reduction in viability after 72 hrs by SRB assay; assay type: functional, cell-based; settings: A549, 72 h
In short: (§1)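 Cells seeded and dosed in triplicate for 72 h. Suspension lines (HL-60, K-562, K562/ADR, HL-60/MX2) were read by MTT: 5 mg/mL MTT stock added, 4 h at 37 °C, formazan dissolved in 10% SDS/5% isobutanol/10 mM HCl, A570. Adherent lines were read by SRB: fixed with cold 10% TCA, stained with 0.4% SRB in 1% acetic acid, A540. IC50 from four-parameter logistic fit; mean of ≥3 independent experiments.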

[2] = test system: Bel-7402; test: Antiproliferative activity against human Bel7402 cells assessed as reduction in viability after 72 hrs by SRB assay; assay type: functional, cell-based; settings: Bel-7402, 72 h; in short: as §1
[3] = test system: KB; test: Antiproliferative activity against human KB cells after 72 hrs by SRB assay; assay type: functional, cell-based; in short: as §1
[4] = Antiproliferative activity against human KB/VCR cells after 72 hrs by SRB assay; assay type: functional, cell-based; in short: as §1
[5] = Resistance factor, ratio of IC50 for human KB/VCR cells to IC50 for human KB cells; assay type: functional
In short: (§2)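 72 h treatment in triplicate; suspended lines (HL-60, K-562, K562/ADR, HL-60/MX2) read by MTT (4 h, SDS/isobutanol/HCl solubilization, 570 nm); adherent KB and KB/VCR (MEM, 10% FBS) by SRB after TCA fixation (540 nm); IC₅₀ by four-parameter logistic fit, mean of ≥3 independent experiments.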

[6] = test system: K562; test: Antiproliferative activity against human K562 cells after 72 hrs by MTT assay; assay type: functional, cell-based; settings: K562, 72 h; in short: as §1
[7] = test system: K562/Adr; test: Antiproliferative activity against human K562/ADR cells after 72 hrs by MTT assay; assay type: functional, cell-based; in short: as §1
[8] = Resistance factor, ratio of IC50 for human K562/ADR cells to IC50 for human K562 cells; assay type: functional; in short: as §2
[9] = test system: MRC5; test: Antiproliferative activity against human MRC5 cells assessed as reduction in viability after 72 hrs by SRB assay; assay type: cell-based; settings: MRC5, 72 h; in short: as §1
[10] = Antiproliferative activity against human MRC9 cells assessed as reduction in viability after 72 hrs by SRB assay; assay type: cell-based; settings: MRC9, 72 h; in short: as §1
[11] = test system: L02; test: Antiproliferative activity against human LO2 cells assessed as reduction in viability after 72 hrs by SRB assay; assay type: cell-based; settings: L02, 72 h; in short: as §1
[12] = Selectivity ratio of IC50 for human MRC5 cells to IC50 for human A549 cells
In short: (§3)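 SRB assay: A549 (F-12, 10% FBS) and MRC-5/MRC-9 (EMEM, 10% FBS) treated in triplicate 72 h, fixed with ice-cold 10% TCA, stained with 0.4% SRB in 1% acetic acid, absorbance 540 nm; IC₅₀ by four-parameter logistic fit, mean of ≥3 independent experiments.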

[13] = Selectivity ratio of IC50 for human MRC9 cells to IC50 for human A549 cells; in short: as §3
[14] = Cytotoxicity against Sprague-Dawley rat primary neuronal cells assessed as reduction in cell viability after 24 hrs by MTT assay; assay type: cell-based
[15] = Cytotoxicity against Sprague-Dawley rat primary neuronal cells assessed as reduction in cell viability at 300 nM after 24 hrs by MTT assay; assay type: cell-based; settings: read-out: INH
[16] = test system: HL-60; test: Antiproliferative activity against human HL60 cells after 72 hrs by MTT assay; assay type: functional, cell-based; settings: HL-60, 72 h; in short: as §1
[17] = test system: HL60/MX2; test: Antiproliferative activity against human HL60/MX2 cells after 72 hrs by MTT assay; assay type: functional, cell-based; settings: HL60/MX2, 72 h; in short: as §1
[18] = Resistance factor, ratio of IC50 for human HL60/MX2 cells to IC50 for human HL60 cells; assay type: functional; in short: as §2

| Compound | IC50 [1] | IC50 [2] | also measured |
| --- | --- | --- | --- |
| COc1cc2c3c(c4ccc(OC(C)=O)cc4c2cc1OC)CN1CCCCC1C3 (centres undefined) | 22 nM | 23 nM |  |
| COc1cc2c3c(c4ccc(OC(=O)c5ccco5)cc4c2cc1OC)CN1CCCCC1C3 (centres undefined) | 52 nM | 59 nM |  |
| COc1cc2c3c(c4ccc(OCC#N)cc4c2cc1OC)CN1CCCCC1C3 (racemic) | 1 to 3 nM | 2.2 to 6 nM |  |
| COc1cc2c3c(c4ccc(O)cc4c2cc1OC)CN1CCCC[C@H]1C3 | 182 nM | 320 nM |  |
| COc1cc2c3c(c4ccc(OC(=O)c5cccnc5)cc4c2cc1OC)CN1CCCCC1C3 (centres undefined) | 277 nM | 238 nM |  |
| COc1cc2c3c(c4ccc(OCC#N)cc4c2cc1OC)CN1CCCC[C@H]1C3 | 12.9 nM | 25.8 nM |  |
| COc1cc2c3c(c4ccc(OC(=O)C5CCCCC5)cc4c2cc1OC)CN1CCCCC1C3 (centres undefined) | 191 nM | 115 nM |  |
| COc1cc2c3c(c4ccc(O)cc4c2cc1OC)CN1CCCCC1C3 (racemic) | 1.2 to 2.9 nM | 3.4 to 3.5 nM |  |
| COc1cc2c3c(c4ccc(O)cc4c2cc1OC)CN1CCCCC1C3O (racemic) | 12 nM | 8 nM |  |
| COc1cc2c3c(c4ccc(OC(=O)c5cccc6nnsc56)cc4c2cc1OC)CN1CCCCC1C3 (centres undefined) | 29 nM | 20 nM |  |
| COc1cc2c3c(c4ccc(OC(=O)c5cccs5)cc4c2cc1OC)CN1CCCCC1C3 (centres undefined) | 115 nM | 79 nM |  |
| COc1cc2c3c(c4ccc(OCCOC(=O)[C@H](C)N)cc4c2cc1OC)CN1CCCCC1C3 (some centres undefined) | 49 nM | 47 nM |  |
| CC[C@]1(O)C[C@H]2CN(CCc3c([nH]c4ccccc34)[C@@](C(=O)OC)(c3cc4c(cc3OC)N(C=O)[C@H]3[C@@](O)(C(=O)OC)[C@H](OC(C)=O)[C@]5(CC)C=CCN6CC[C@]43[C@@H]65)C2)C1 [VINCRISTINE] |  |  | IC50 [3]: 0.2 nM; IC50 [4]: 239 nM; Ratio IC50 [5]: 1193.5 |
| COc1cc2c3c(c4ccc(OCc5ccccc5)cc4c2cc1OC)CN1CCCCC1C3O (racemic) | 1530 nM | 917 nM |  |
| CCOC(=O)COc1ccc2c3c(c4cc(OC)c(OC)cc4c2c1)CC1CCCCN1C3 (centres undefined) | 458 nM | 411 nM |  |
| COc1cc2c3c(c4ccc(OC(=O)C5CC5)cc4c2cc1OC)CN1CCCCC1C3 (centres undefined) | 30 nM | 29 nM |  |
| COc1cccc2c1C(=O)c1c(O)c3c(c(O)c1C2=O)C[C@@](O)(C(=O)CO)C[C@@H]3O[C@H]1C[C@H](N)[C@H](O)[C@H](C)O1.Cl [DOXORUBICIN HYDROCHLORIDE] |  |  | IC50 [6]: 77.7 nM; IC50 [7]: 3310 nM; Ratio IC50 [8]: 42.6 |
| COc1cc2c3c(c4ccc(OCC(N)=O)cc4c2cc1OC)CN1CCCCC1C3 (centres undefined) | 16 nM | 14 nM |  |
| COc1cc2c3c(c4ccc(OC(=O)C(C)(C)C)cc4c2cc1OC)CN1CCCCC1C3 (centres undefined) | 103 nM | 136 nM |  |
| COc1cc2c3c(c4ccc(OCC#N)cc4c2cc1OC)CN1CCCC[C@@H]1C3 | 0.8 nM | 2.4 nM | IC50 [9]: 3.2 nM; IC50 [10]: 2.7 nM; IC50 [11]: 3.9 nM; Ratio IC50 [12]: 3 - 4; Ratio IC50 [13]: 3 - 4; inhibition (INH) [14]: Dose-dependent effect; cytotoxicity at 24 h, 0.3 µM [15]: 50% |
| C#CCOc1ccc2c3c(c4cc(OC)c(OC)cc4c2c1)CC1CCCCN1C3 (centres undefined) | 30 nM | 33 nM |  |
| Cl.Cl.O=C1c2c(O)ccc(O)c2C(=O)c2c(NCCNCCO)ccc(NCCNCCO)c21 [MITOXANTRONE HYDROCHLORIDE] |  |  | IC50 [16]: 7.2 nM; IC50 [17]: 351 nM; Ratio IC50 [18]: 48.7 |
